In ChEMBL document CHEMBL1144257, “5-Chloroindoloyl glycine amide inhibitors of glycogen phosphorylase: synthesis, in vitro, in vivo, and X-ray crystallographic characterization” (Bioorg Med Chem Lett, 2005):

Key:
[1] = target: T1, Glycogen phosphorylase, liver form (Homo sapiens, UniProt P06737); experiment: Inhibitory concentration against glycogen phosphorylase
T1 sequence (P06737 whole entry): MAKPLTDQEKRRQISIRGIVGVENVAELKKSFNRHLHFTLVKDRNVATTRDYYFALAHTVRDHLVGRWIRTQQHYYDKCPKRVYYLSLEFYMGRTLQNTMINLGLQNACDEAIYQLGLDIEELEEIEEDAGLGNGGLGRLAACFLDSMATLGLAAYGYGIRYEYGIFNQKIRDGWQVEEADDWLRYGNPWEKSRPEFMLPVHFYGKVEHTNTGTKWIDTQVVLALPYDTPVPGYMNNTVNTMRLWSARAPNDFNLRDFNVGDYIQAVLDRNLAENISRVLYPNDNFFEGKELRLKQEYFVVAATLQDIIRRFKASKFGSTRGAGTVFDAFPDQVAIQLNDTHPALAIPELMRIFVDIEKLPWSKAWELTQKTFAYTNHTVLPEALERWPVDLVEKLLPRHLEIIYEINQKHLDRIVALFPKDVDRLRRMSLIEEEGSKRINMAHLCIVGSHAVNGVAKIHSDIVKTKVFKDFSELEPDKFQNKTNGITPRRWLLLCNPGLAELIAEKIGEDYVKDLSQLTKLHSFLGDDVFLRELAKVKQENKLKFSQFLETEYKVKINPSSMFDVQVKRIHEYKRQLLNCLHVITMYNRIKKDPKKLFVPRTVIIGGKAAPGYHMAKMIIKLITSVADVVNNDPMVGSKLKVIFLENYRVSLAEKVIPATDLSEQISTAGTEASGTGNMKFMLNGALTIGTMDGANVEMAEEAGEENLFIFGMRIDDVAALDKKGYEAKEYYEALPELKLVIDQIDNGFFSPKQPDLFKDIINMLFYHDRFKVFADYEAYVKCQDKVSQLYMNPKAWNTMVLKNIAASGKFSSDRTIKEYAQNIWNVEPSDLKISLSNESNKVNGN

Mus musculus = experiment: In-vivo minimum effective dose (MED) for reduction of plasma glucose in mouse after 3 hours; assay type: functional; settings: read-out: MED
Summary of the method: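 Fed diabetic ob/ob mice, oral dosing in neat PEG400, starting at […] and then at successively lower doses. Plasma glucose measured 3h post-dose. Lowering is expressed as percent decrease versus vehicle-treated controls within the same experiment, with significance by unpaired t-test on group mean glucose. MED is the lowest dose giving reduction.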

SK-HEP1 = experiment: Inhibitory concentration against human SK-Hep-1 cells (hepatoma cell line); assay type: functional, cell-based
Summary of the method: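 SK-HEP-1 cells carrying pre-labeled ¹⁴C-glycogen, with phosphorylase activated by forskolin. Glycogenolysis is the ¹⁴C-glycogen (dpm) difference between basal and forskolin-treated cells. Inhibition is expressed as percent of forskolin-induced glycogenolysis in DMSO controls. IC50 from a 6-point curve (0.1–30μM), triplicate points, mean of ≥2 independent experiments where repeated.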

Row | SMILES | IC50 [1] [nM] | IC50 (SK-HEP1) [nM] | minimal effective dose (Mus musculus) [mg/kg]
1 | O=C(NCC(=O)N(CCO)CC1CCCO1)c1cc2cc(Cl)ccc2[nH]1 (stereo not drawn) | 550 | 5700 | 
2 | O=C(NCC(=O)N(CCO)Cc1cccnc1)c1cc2cc(Cl)ccc2[nH]1 | 1100 |  | 
3 | O=C(NCC(=O)N(CCN1CCOCC1)C1CCCC1)c1cc2cc(Cl)ccc2[nH]1 | 1500 |  | 
4 | CN(CC1CC1)C(=O)CNC(=O)c1cc2cc(Cl)ccc2[nH]1 | 470 | 1200 | 
5 | CN(C(=O)CNC(=O)c1cc2cc(Cl)ccc2[nH]1)C1CCC1 | 170 | 1000 | 
6 | CC(CCO)N(C(=O)CNC(=O)c1cc2cc(Cl)ccc2[nH]1)C1CCCC1 (stereo not drawn) | 210 | 1400 | 
7 | CCCN(CCO)C(=O)CNC(=O)c1cc2cc(Cl)ccc2[nH]1 | 150 | 490 | > 25
8 | CN(CCc1ccccc1)C(=O)CNC(=O)c1cc2cc(Cl)ccc2[nH]1 | > 10000 |  | 
9 | CN(C(=O)CNC(=O)c1cc2cc(Cl)ccc2[nH]1)C1CCN(C=O)C1 (stereo not drawn) | 250 | 19000 | 
10 | O=C(NCC(=O)N(CCO)Cc1ncc[nH]1)c1cc2cc(Cl)ccc2[nH]1 | 430 | 14000 | 
11 | CN(C(=O)CNC(=O)c1cc2cc(Cl)ccc2[nH]1)C1CCC(O)CC1 (stereo not drawn) | 2100 |  | 
12 | O=C(NCC(=O)N(CCO)C1CCCCCCCCCCC1)c1cc2cc(Cl)ccc2[nH]1 | 950 | > 30000 | 
13 | O=C(NCC(=O)N(CCOCc1ccccc1)C1CCCC1)c1cc2cc(Cl)ccc2[nH]1 | 1600 |  | 
14 | CN(C(=O)CNC(=O)c1cc2cc(Cl)ccc2[nH]1)c1ccccc1 | 210 | 7100 | 
15 | O=C(NCC(=O)N(CCO)Cc1ccccc1)c1cc2cc(Cl)ccc2[nH]1 | 320 | 2500 | 
16 | CN1CCC(N(C)C(=O)CNC(=O)c2cc3cc(Cl)ccc3[nH]2)C1 (stereo not drawn) | 9600 |  | 
17 | O=C(NCC(=O)N(C(CO)CO)C1CCCC1)c1cc2cc(Cl)ccc2[nH]1 | 350 | 9400 | 
18 | CN(Cc1ccncc1)C(=O)CNC(=O)c1cc2cc(Cl)ccc2[nH]1 | 1600 |  | 
19 | CC(C)OCCN(C(=O)CNC(=O)c1cc2cc(Cl)ccc2[nH]1)C1CCCC1 | 1100 |  | 
20 | CN(C)CCCN(C(=O)CNC(=O)c1cc2cc(Cl)ccc2[nH]1)C1CCCC1 | 5000 |  | 
21 | CC(O)CN(C(=O)CNC(=O)c1cc2cc(Cl)ccc2[nH]1)C1CCCC1 (stereo not drawn) | 16 | 1300 | 
22 | NC(=O)CN(C(=O)CNC(=O)c1cc2cc(Cl)ccc2[nH]1)C1CCCC1 | 4600 |  | 
23 | CC(O)(CO)CN(C(=O)CNC(=O)c1cc2cc(Cl)ccc2[nH]1)C1CCCC1 (stereo not drawn) | 83 | 2400 | > 10
24 | CN(Cc1ccccn1)C(=O)CNC(=O)c1cc2cc(Cl)ccc2[nH]1 | 1500 |  | 
25 | CC(C)OCCCN(C(=O)CNC(=O)c1cc2cc(Cl)ccc2[nH]1)C1CCCC1 | 670 |  | 

Row | SMILES | IC50 [1] [nM] | IC50 (SK-HEP1) [nM] | minimal effective dose (Mus musculus) [mg/kg]
26 | O=C(NCC(=O)N(C1CCCC1)C1CCCC1)c1cc2cc(Cl)ccc2[nH]1 | 660 |  | 
27 | CN(C(=O)CNC(=O)c1cc2cc(Cl)ccc2[nH]1)c1ccccn1 | 340 | 9900 | 
28 | C=CCN(C(=O)CNC(=O)c1cc2cc(Cl)ccc2[nH]1)C1CCCC1 | 96 | 900 | 
29 | O=C(O)CN(C(=O)CNC(=O)c1cc2cc(Cl)ccc2[nH]1)C1CCCC1 | 260 | > 10000 | 
30 | CN(C(=O)CNC(=O)c1cc2cc(Cl)ccc2[nH]1)c1cccnc1 | 330 | 1700 | 
31 | COCCCN(C(=O)CNC(=O)c1cc2cc(Cl)ccc2[nH]1)C1CCCC1 | 370 |  | 
32 | COCC(O)CN(C(=O)CNC(=O)c1cc2cc(Cl)ccc2[nH]1)C1CCCC1 (stereo not drawn) | 100 | 870 | 
33 | O=C(NCC(=O)N(CCO)C1CCc2ccccc21)c1cc2cc(Cl)ccc2[nH]1 (stereo not drawn) | 49 | 1800 | 
34 | CC(C)CN(C)C(=O)CNC(=O)c1cc2cc(Cl)ccc2[nH]1 | 230 | 620 | 
35 | COCC(N)CN(C(=O)CNC(=O)c1cc2cc(Cl)ccc2[nH]1)C1CCCC1 (stereo not drawn) | 1200 |  | 
36 | CN(C(=O)CNC(=O)c1cc2cc(Cl)ccc2[nH]1)C(C)(C)C | 670 |  | 
37 | CN(C(=O)CNC(=O)c1cc2cc(Cl)ccc2[nH]1)C1CCN(C=O)CC1 | 8400 |  | 
38 | CCCCN(C)C(=O)CNC(=O)c1cc2cc(Cl)ccc2[nH]1 | 150 | 1400 | 
39 | CN(Cc1cccnc1)C(=O)CNC(=O)c1cc2cc(Cl)ccc2[nH]1 | 1900 |  | 
40 | CN(CC(F)(F)F)C(=O)CNC(=O)c1cc2cc(Cl)ccc2[nH]1 | 1900 |  | 
41 | CC(C)N(CCO)C(=O)CNC(=O)c1cc2cc(Cl)ccc2[nH]1 | 210 | 3400 | > 10
42 | CN(Cc1ccccc1)C(=O)CNC(=O)c1cc2cc(Cl)ccc2[nH]1 | 550 | > 10000 | 
43 | CC(C)(C)N(CCO)C(=O)CNC(=O)c1cc2cc(Cl)ccc2[nH]1 | 290 | 6700 | 
44 | CCOC(=O)CN(C(=O)CNC(=O)c1cc2cc(Cl)ccc2[nH]1)C1CCCC1 | 530 | 5200 | 
45 | CN(C(=O)CNC(=O)c1cc2cc(Cl)ccc2[nH]1)C1CCOCC1 | 510 | 3400 | 
46 | CC(C)OCC(O)CN(C(=O)CNC(=O)c1cc2cc(Cl)ccc2[nH]1)C1CCCC1 (stereo not drawn) | 930 |  | 
47 | CN(C(=O)CNC(=O)c1cc2cc(Cl)ccc2[nH]1)C1CCCCCC1 | 320 | > 10000 | 
48 | CN(C)C(=O)CN(C(=O)CNC(=O)c1cc2cc(Cl)ccc2[nH]1)C1CCCC1 | 410 | 13000 | 
49 | O=C(NCC(=O)N(CCO)Cc1ccco1)c1cc2cc(Cl)ccc2[nH]1 | 260 | 1500 | 
50 | CN(C(=O)CNC(=O)c1cc2cc(Cl)ccc2[nH]1)C1CCS(=O)(=O)C1 (stereo not drawn) | 410 | 2000 | 

Second part, led by results:

Row | IC50 [1] [nM] | IC50 (SK-HEP1) [nM] | SMILES | minimal effective dose (Mus musculus) [mg/kg]
51 | 200 | 1500 | COCCN(C(=O)CNC(=O)c1cc2cc(Cl)ccc2[nH]1)C1CCCC1 | > 10
52 | 1600 |  | NCCN(C(=O)CNC(=O)c1cc2cc(Cl)ccc2[nH]1)C1CCCC1 | 
53 | 340 | 5000 | O=C(NCC(=O)N(CCO)C1CCSC1)c1cc2cc(Cl)ccc2[nH]1 (stereo not drawn) | 
54 | 54 | 1300 | O=C(NCC(=O)N(CC(O)CO)C1CCCC1)c1cc2cc(Cl)ccc2[nH]1 (stereo not drawn) | 10
55 | 210 | > 30000 | O=C(NCC(=O)N(CCO)C1CCCCCCCCC1)c1cc2cc(Cl)ccc2[nH]1 | 
56 | 670 |  | CN(C(=O)CNC(=O)c1cc2cc(Cl)ccc2[nH]1)C1CC1 | 
57 | 12 | > 30000 | O=C(NCC(=O)N(CCO)C1CCS(=O)(=O)CC1)c1cc2cc(Cl)ccc2[nH]1 | 
58 | 570 | 4000 | CN(CCO)C(=O)CNC(=O)c1cc2cc(Cl)ccc2[nH]1 | 
59 | 82 | 9400 | CCCCN(C(=O)CNC(=O)c1cc2cc(Cl)ccc2[nH]1)C1CCCC1 | 
60 | 42 | 760 | O=C(NCC(=O)N(CCCO)C1CCCC1)c1cc2cc(Cl)ccc2[nH]1 | > 10
61 | 200 | 4600 | O=C(NCC(=O)N(CCO)C1CC1)c1cc2cc(Cl)ccc2[nH]1 | 
62 | 3000 |  | NCCCN(C(=O)CNC(=O)c1cc2cc(Cl)ccc2[nH]1)C1CCCC1 | 
63 | 3900 |  | O=C(NCC(=O)N(CCCCO)C1CCCC1)c1cc2cc(Cl)ccc2[nH]1 | 
64 | 340 |  | CCCN(C(=O)CNC(=O)c1cc2cc(Cl)ccc2[nH]1)C1CCCC1 | 
65 | 32 | 12000 | O=C(NCC(=O)N(CCO)C1CCCCCCC1)c1cc2cc(Cl)ccc2[nH]1 | 
66 | 9700 |  | CN(C)CCN(C(=O)CNC(=O)c1cc2cc(Cl)ccc2[nH]1)C1CCCC1 | 
67 | 160 | 1500 | O=C(NCC(=O)N(CCO)CC1CC1)c1cc2cc(Cl)ccc2[nH]1 | > 10
68 | 140 | 750 | N#CCCN(C(=O)CNC(=O)c1cc2cc(Cl)ccc2[nH]1)C1CCCC1 | 
69 | 55 | 1800 | O=C(NCC(=O)N(CCO)C1CCOC1)c1cc2cc(Cl)ccc2[nH]1 (stereo not drawn) | 
70 | 82 | 28000 | O=C(NCC(=O)N(CCO)C1CCCCCCCC1)c1cc2cc(Cl)ccc2[nH]1 | 
71 | 510 | 8300 | NC(CO)CN(C(=O)CNC(=O)c1cc2cc(Cl)ccc2[nH]1)C1CCCC1 (stereo not drawn) | 
72 | 210 | 410 | CCN(C(=O)CNC(=O)c1cc2cc(Cl)ccc2[nH]1)C1CCCC1 | 
73 | 1300 |  | O=C(NCC(=O)N(CCO)C1CCS(=O)(=O)C1)c1cc2cc(Cl)ccc2[nH]1 (stereo not drawn) | 
74 | 30 | 2300 | O=C(NCC(=O)N(CCO)C1CCCCCC1)c1cc2cc(Cl)ccc2[nH]1 | 
